Assay results taken from ChEMBL document CHEMBL1124260, “Synthesis and antitumor activity of quaternary ellipticine glycosides, a series of novel and highly active antitumor agents” (1988).

Tests used:
Mus musculus [1] = experiment: Effect on ip implanted EAC by ip administration for 5 days at 40 mg/kg was measured as increase in mean life span; format: functional; conditions: 120 h, route intraperitoneal
How it was run: (§1)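 Drug in 0.9% NaCl was given ip for 5 consecutive days from 24 h after inoculation. ILS % came from treated vs control mean survival time, followed for 80 days.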

Mus musculus [2] = experiment: Effect on ip implanted syngeneic B16 melanoma by ip administration for 9 days at 2.5 mg/kg was measured as increase in mean life span; conditions: 216 h
Mus musculus [3] = experiment: Number of survivors out of 6 ip implanted L1210 leukemia in mouse after ip administration of 10 mg/kg after 80 days; format: functional; conditions: route intraperitoneal
How it was run: (§2)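 Female BDF1 mice implanted ip with ascitic fluid holding 10^5 L1210 cells. Saline-dissolved drug given ip daily on days 1-5, starting 24 h after implant. Six mice per dose group, followed 80 days. Survivors/total counted at day 80; ILS % from mean survival time vs controls.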

Mus musculus [4] = experiment: Effect on ip implanted syngeneic B16 melanoma by ip administration for 9 days at 5 mg/kg was measured as increase in mean life span; conditions: 216 h
Mus musculus [5] = experiment: Number of survivors out of 6 ip implanted P388 leukemia in mouse after ip administration of 10 mg/kg after 80 days; format: functional; conditions: route intraperitoneal
How it was run: (§3)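 P388 leukemia, 10^6 ascitic cells implanted ip in female BDF1 mice. Drug in saline given ip for 5 consecutive days from 24 h after transplant. Groups of six per dose level. Survivors/total recorded at the 80-day end of observation; ILS % from treated/control mean survival time.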

Mus musculus [6] = experiment: Number of survivors out of 6 ip implanted EAC leukemia mouse tested after 80 days at 40 mg/kg; format: functional; conditions: route intraperitoneal
How it was run: (§4)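 Drug dissolved and diluted in saline just before use, given ip for 5 consecutive days starting 24 h after implant. Six mice per dose. Survivors counted at 80 days; ILS % taken from mean survival time of treated vs control mice.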

Mus musculus [7] = experiment: Antitumor activity against ip implanted L1210 leukemia in mouse after iv administration of 8 mg/kg for 5 days expressed as increase in mean life span; conditions: 120 h
Mus musculus [8] = experiment: Number of survivors out of 6 ip implanted L1210 leukemia in mouse after ip administration of 20 mg/kg after 80 days; format: functional; conditions: route intraperitoneal; how it was run: as §2
Mus musculus [9] = experiment: Antitumor activity against ip implanted P388 leukemia in mouse after iv administration of 16 mg/kg for 5 days expressed as increase in mean life span; conditions: 120 h
Mus musculus [10] = experiment: Antitumor activity against ip implanted L1210 leukemia in mouse after ip administration of 30 mg/kg for 5 days expressed as increase in mean life span; format: functional; conditions: Mus musculus, L1210, ip, 120 h, route intraperitoneal
How it was run: (§5)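 Drug was dissolved in 0.9% NaCl, diluted just before use and given ip once daily for 5 consecutive days, starting 24 h after transplant. ILS % = mean survival time of treated vs control mice, observed for 80 days.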

Mus musculus [11] = experiment: Antitumor activity against ip implanted L1210 leukemia in mouse after ip administration of 40 mg/kg for 5 days expressed as increase in mean life span; format: functional; conditions: 120 h, route intraperitoneal; how it was run: as §5
Mus musculus [12] = experiment: Antitumor activity against ip implanted P388 leukemia in mouse after iv administration of 8 mg/kg for 5 days expressed as increase in mean life span; conditions: 120 h
Mus musculus [13] = experiment: Effect on ip implanted sarcoma 180 by ip administration for 5 days at 20 mg/kg was measured as increase in mean life span; format: functional; conditions: Sarcoma-180, ip, 120 h, route intraperitoneal
How it was run: (§6)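 Saline-dissolved drug was dosed ip daily for 5 consecutive days starting 24 h later. Readout was ILS % (mean survival time of treated vs control) over an 80-day observation.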

Mus musculus [14] = experiment: Number of survivors out of 6 ip implanted P388 leukemia in mouse after ip administration of 20 mg/kg after 80 days; format: functional; conditions: route intraperitoneal; how it was run: as §3
Mus musculus [15] = experiment: Antitumor activity against ip implanted P388 leukemia in mouse after ip administration of 1.25 mg/kg for 5 days expressed as increase in mean life span; format: functional; conditions: 120 h, route intraperitoneal
How it was run: (§7)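 Saline-dissolved drug was given ip daily for 5 consecutive days, beginning 24 h post-transplant. ILS % was calculated from treated vs control mean survival time over an 80-day observation period.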

Mus musculus [16] = experiment: Antitumor activity against ip implanted L1210 leukemia in mouse after ip administration of 10 mg/kg for 5 days expressed as increase in mean life span; format: functional; conditions: Mus musculus, L1210, ip, 120 h, route intraperitoneal; how it was run: as §5
Mus musculus [17] = experiment: Inhibition of sc implanted syngeneic colon 38 carcinoma by ip administration at 20 mg/kg on 1, 3, 5, 7, 9 days measured as inhibition ratio; format: functional; conditions: route subcutaneous
How it was run: (§8)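 Tumor homogenate (70 mg) implanted into the axillary region of female BDF1 mice. Drug dissolved in 0.9% NaCl and diluted with saline just before use, then given ip on days 1, 3, 5, 7 and 9. Tumor length and width were measured by caliper on day 20 after inoculation and converted to estimated weight. Result reported as treated vs control tumor weight, T/C %.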

Mus musculus [18] = experiment: Antitumor activity against ip implanted L1210 leukemia in mouse after iv administration of 16 mg/kg for 5 days expressed as increase in mean life span; conditions: 120 h
Mus musculus [19] = experiment: Number of survivors out of 6 ip implanted P388 leukemia in mouse after iv administration of 16 mg/kg after 80 days
Mus musculus [20] = experiment: Number of survivors out of 6 ip implanted P388 leukemia in mouse after ip administration of 5 mg/kg after 80 days; format: functional; conditions: route intraperitoneal; how it was run: as §3
Mus musculus [21] = experiment: Antitumor activity against ip implanted P388 leukemia in mouse after ip administration of 10 mg/kg for 5 days expressed as increase in mean life span; format: functional; conditions: 120 h, route intraperitoneal; how it was run: as §7
Mus musculus [22] = experiment: Inhibition of sc implanted syngeneic colon 38 carcinoma by ip administration at 30 mg/kg on 1, 3, 5, 7, 9 days measured as inhibition ratio; format: functional; conditions: route intraperitoneal; how it was run: as §8
Mus musculus [23] = experiment: Effect on ip implanted syngeneic B16 melanoma by ip administration of 20 mg/kg for 9 days measured as increase in mean life span; conditions: 216 h
Mus musculus [24] = experiment: Number of survivors out of 6 ip implanted L1210 leukemia mouse, tested after 80 days at 30 mg/kg; format: functional; conditions: route intraperitoneal; how it was run: as §2
Mus musculus [25] = experiment: Antitumor activity against ip implanted L1210 leukemia in mouse after ip administration of 1.25 mg/kg for 5 days expressed as increase in mean life span; format: functional; conditions: 120 h, route intraperitoneal; how it was run: as §5
Mus musculus [26] = experiment: Effect on ip implanted EAC by ip administration for 5 days at 10 mg/kg was measured as increase in mean life span; format: functional; conditions: 120 h, route intraperitoneal; how it was run: as §1
Mus musculus [27] = experiment: Antitumor activity against ip implanted P388 leukemia in mouse after ip administration of 20 mg/kg for 5 days expressed as increase in mean life span; format: functional; conditions: 120 h, route intraperitoneal; how it was run: as §7
Mus musculus [28] = experiment: Number of survivors out of 6 ip implanted EAC leukemia mouse tested after 80 days at 20 mg/kg; format: functional; conditions: route intraperitoneal; how it was run: as §4
Mus musculus [29] = experiment: Effect on ip implanted EAC by ip administration for 5 days at 20 mg/kg was measured as increase in mean life span; format: functional; conditions: 120 h, route intraperitoneal; how it was run: as §1
Mus musculus [30] = experiment: Effect on ip implanted syngeneic B16 melanoma by ip administration for 9 days at 10 mg/kg was measured as increase in mean life span; conditions: 216 h
Mus musculus [31] = experiment: Antitumor activity against ip implanted L1210 leukemia in mouse after ip administration of 5 mg/kg for 5 days expressed as increase in mean life span; format: functional; conditions: Mus musculus, L1210, ip, 120 h, route intraperitoneal; how it was run: as §5
Mus musculus [32] = experiment: Antitumor activity against ip implanted P388 leukemia in mouse after ip administration of 5 mg/kg for 5 days expressed as increase in mean life span; format: functional; conditions: 120 h, route intraperitoneal; how it was run: as §7
Mus musculus [33] = experiment: Number of survivors out of 6 ip implanted sarcoma 180 leukemia mouse tested after 80 days at 40 mg/kg; format: functional; conditions: route intraperitoneal; how it was run: as §4
Mus musculus [34] = experiment: Effect on ip implanted sarcoma 180 by ip administration for 5 days at 40 mg/kg was measured as increase in mean life span; format: functional; conditions: Sarcoma-180, ip, 120 h, route intraperitoneal; how it was run: as §6
Mus musculus [35] = experiment: Effect on ip implanted sarcoma 180 by ip administration for 5 days at 10 mg/kg was measured as increase in mean life span; format: functional; conditions: Sarcoma-180, ip, 120 h, route intraperitoneal; how it was run: as §6
Mus musculus [36] = experiment: Effect on ip implanted EAC by ip administration for 5 days at 5 mg/kg was measured as increase in mean life span; format: functional; conditions: 120 h, route intraperitoneal; how it was run: as §1
Mus musculus [37] = experiment: Antitumor activity against ip implanted P388 leukemia in mouse after ip administration of 40 mg/kg for 5 days expressed as increase in mean life span; format: functional; conditions: 120 h, route intraperitoneal; how it was run: as §7
Mus musculus [38] = experiment: Number of survivors out of 6 ip implanted EAC leukemia mouse tested after 80 days at 10 mg/kg; format: functional; conditions: route intraperitoneal; how it was run: as §4
Mus musculus [39] = experiment: Antitumor activity against ip implanted L1210 leukemia in mouse after ip administration of 20 mg/kg for 5 days expressed as increase in mean life span; format: functional; conditions: 120 h, route intraperitoneal; how it was run: as §5
Mus musculus [40] = experiment: Antitumor activity against ip implanted syngeneic P388 leukemia in mouse after ip administration of 5 mg/kg for 5 days expressed as increase in mean life span; format: functional; conditions: 120 h, route intraperitoneal; how it was run: as §7
Mus musculus [41] = experiment: Inhibition of sc implanted syngeneic colon 38 carcinoma by ip administration at 5 mg/kg on 1, 3, 5, 7, 9 days measured as inhibition ratio; format: functional; conditions: route subcutaneous; how it was run: as §8

Cc1c2cc[n+]([C@@H]3O[C@H](CO)[C@H](O)[C@H]3O)cc2c(C)c2c1[nH]c1ccc(O)cc12.[Cl-]
ILS at 40 mg/kg (Mus musculus [1]): > 501% | ILS at 2.5 mg/kg (Mus musculus [2]): 38% | Cures (Mus musculus [3]): 1 | ILS at 5 mg/kg (Mus musculus [4]): 42% | Cures (Mus musculus [5]): 2 | Cures (Mus musculus [6]): 5 | ILS at 8 mg/kg (Mus musculus [7]): 102% | Cures (Mus musculus [8]): 1 | ILS at 16 mg/kg (Mus musculus [9]): > 417% | ILS at 30 mg/kg (Mus musculus [10]): > 682% | ILS at 40 mg/kg (Mus musculus [11]): 59% | ILS at 8 mg/kg (Mus musculus [12]): 122% | ILS at 20 mg/kg (Mus musculus [13]): > 318% | Cures (Mus musculus [14]): 5 | ILS at 1.25 mg/kg (Mus musculus [15]): 110% | ILS at 10 mg/kg (Mus musculus [16]): > 272% | T/C (Mus musculus [17]): 36% | ILS at 16 mg/kg (Mus musculus [18]): 168% | Cures (Mus musculus [19]): 2 | Cures (Mus musculus [20]): 3 | ILS at 10 mg/kg (Mus musculus [21]): > 376% | T/C (Mus musculus [22]): 2% | ILS at 20 mg/kg (Mus musculus [23]): 52% | Cures (Mus musculus [24]): 4 | ILS at 1.25 mg/kg (Mus musculus [25]): 55% | ILS at 10 mg/kg (Mus musculus [26]): > 318% | ILS at 20 mg/kg (Mus musculus [27]): > 628% | Cures (Mus musculus [28]): 3 | ILS at 20 mg/kg (Mus musculus [29]): > 380% | ILS at 10 mg/kg (Mus musculus [30]): 64% | ILS at 5 mg/kg (Mus musculus [31]): 73% | ILS at 5 mg/kg (Mus musculus [32]): > 418% | Cures (Mus musculus [33]): 2 | ILS at 40 mg/kg (Mus musculus [34]): > 335% | ILS at 10 mg/kg (Mus musculus [35]): 69% | ILS at 5 mg/kg (Mus musculus [36]): 125% | ILS at 40 mg/kg (Mus musculus [37]): 112% | Cures (Mus musculus [38]): 2 | ILS at 20 mg/kg (Mus musculus [39]): > 244%

CC(=O)[O-].Cc1c2cc[n+](C)cc2c(C)c2c1[nH]c1ccc(O)cc12 [ELLIPTINIUM ACETATE]
ILS at 2.5 mg/kg (Mus musculus [2]): 35% | ILS at 5 mg/kg (Mus musculus [40]): 90% | ILS at 5 mg/kg (Mus musculus [31]): 48% | T/C (Mus musculus [41]): 38%
